Activity calls are given as the source filed them. The calls are words filed in the database; no cut-off is given here.
Key:
[1] = tested on: Cystic fibrosis transmembrane conductance regulator (Homo sapiens), P13569 [F508del]; experiment: Activity at CFTR F508 deletion mutant expressed in forskolin-stimulated FRT cells assessed as maximal increase in iodine influx measured as YFP quenching rate at 0.2 uM after 24 hrs by fluorescence assay; assay type: cell-based
Method in brief: (§1)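 ΔF508-CFTR and halide-sensitive YFP coexpressed in FRT cells, held at 27 °C for 24 h for rescue, then stimulated 30–40 min with 20 μM forskolin with or without compound at 0.2, 2 and 20 μM. Fluorescence read before and after I– addition (100 mM final). Normalized decay fitted exponentially for maximal quenching rate; dose–response fitted with Hill equation for potency and maximal effect. Three independent determinations.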

[2] = species: Cavia porcellus; experiment: Negative ionotropic activity in potassium depolarized guinea pig longitudinal smooth muscle assessed as inhibition of calcium-induced contraction at 5 X 10^-5 M; assay type: functional
[3] = tested on: Cystic fibrosis transmembrane conductance regulator (Homo sapiens), P13569 [F508del]; experiment: Activity at CFTR F508 deletion mutant expressed in forskolin-stimulated FRT cells assessed as maximal increase in iodine influx measured as YFP quenching rate up to 20 uM after 24 hrs by fluorescence assay; assay type: cell-based; method in brief: as §1
[4] = Negative ionotropic activity in potassium depolarized guinea pig longitudinal smooth muscle assessed as inhibition of calcium-induced contraction; assay type: functional, Cavia porcellus
[5] = tested on: Cystic fibrosis transmembrane conductance regulator (Homo sapiens), P13569 [F508del]; experiment: Activity at CFTR F508 deletion mutant expressed in forskolin-stimulated FRT cells assessed as maximal increase in iodine influx measured as YFP quenching rate after 24 hrs by fluorescence assay; assay type: cell-based; method in brief: as §1
[6] = species: Cavia porcellus; experiment: Negative ionotropic activity in potassium depolarized guinea pig longitudinal smooth muscle assessed as inhibition of calcium-induced contraction at 5 X 10^-8 M; assay type: functional
[7] = Binding affinity to CFTR F508 deletion mutant expressed in forskolin-stimulated FRT cells assessed as increase in iodine influx measured as YFP quenching rate after 24 hrs by fluorescence assay; assay type: cell-based; method in brief: as §1
[8] = Bronchodilatory activity in guinea pig trachea assessed as inhibition of carbachol-induced contraction; assay type: functional, tissue-based, Cavia porcellus
[9] = Negative chronotropic activity against potassium-induced contraction in guinea pig right atrium assessed as decrease atrial rate at 10^-5 M relative to control; assay type: functional; conditions: Cavia porcellus, Cardiac atrium
Method in brief: (§2)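 Spontaneously beating isolated guinea pig right atrium, pretreatment rate 165–190 beats/min. Drugs added cumulatively. Decrease in atrial rate expressed as percent change from control, n = 7–8. […] Control versus treated tested at each concentration by Student's t-test, P < 0.05. Mean ± SEM.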

[10] = species: Cavia porcellus; experiment: Negative ionotropic activity in potassium depolarized guinea pig longitudinal smooth muscle assessed as inhibition of calcium-induced contraction at 10^-6 M; assay type: functional
[11] = Negative chronotropic activity against potassium-induced contraction in guinea pig right atrium assessed as decrease atrial rate; assay type: functional, tissue-based; conditions: Cavia porcellus, Cardiac atrium; method in brief: as §2
[12] = Negative ionotropic activity against potassium-induced contraction in guinea pig left atrium assessed as […] at 10^-5 M relative to control; assay type: functional; conditions: Cavia porcellus, Cardiac atrium
Method in brief: (§3)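 Isolated guinea pig left atrium paced at 1 Hz. Drugs added cumulatively. Negative inotropic effect expressed as percent change from control, n = 5–6. […] Student's t-test against control at each concentration, P < 0.05. Mean ± SEM.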

[13] = tested on: Aorta; experiment: Vasorelaxant activity in potassium depolarized guinea pig aortic strip assessed as inhibition of calcium-induced contraction at 10^-5 M; assay type: functional; conditions: Cavia porcellus
Method in brief: (§4)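 Guinea pig aortic strips depolarized with 80 mM K+, with cumulative drug addition. Relaxation given as mean ± SEM. […] Student's t-test against control, P < 0.05.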

[14] = Bronchodilatory activity in guinea pig trachea assessed as inhibition of carbachol-induced contraction at 10^-4 M; assay type: functional; conditions: Cavia porcellus
[15] = Ratio EC50 for nifedipine to compound for negative […] activity against potassium-induced contraction in left atrium of guinea pig; assay type: functional, Cavia porcellus, Cardiac atrium
[16] = Bronchodilatory activity in guinea pig trachea assessed as inhibition of carbachol-induced contraction at 10^-5 M; assay type: functional; conditions: Cavia porcellus
[17] = species: Cavia porcellus; experiment: Negative ionotropic activity in potassium depolarized guinea pig longitudinal smooth muscle assessed as inhibition of calcium-induced contraction at 10^-5 M; assay type: functional
[18] = Negative ionotropic activity against potassium-induced contraction in guinea pig left atrium assessed as […] at 10^-6 M relative to control; assay type: functional; conditions: Cavia porcellus, Cardiac atrium; method in brief: as §3
[19] = Negative ionotropic activity against potassium-induced contraction in guinea pig left atrium assessed as decrease in developed tension; conditions: Cavia porcellus, Cardiac atrium
[20] = Ratio EC50 for negative chronotropic activity against potassium-induced contraction in guinea pig right atrium to EC50 for negative […] activity against potassium-induced contraction in guinea pig left atrium; assay type: functional, Cavia porcellus, Cardiac atrium
[21] = tested on: Aorta; experiment: Vasorelaxant activity in potassium depolarized guinea pig aortic strip assessed as inhibition of calcium-induced contraction at 10^-4 M; assay type: functional; conditions: Cavia porcellus; method in brief: as §4
[22] = species: Cavia porcellus; experiment: Negative ionotropic activity in potassium depolarized guinea pig longitudinal smooth muscle assessed as inhibition of calcium-induced contraction at 5 X 10^-7 M; assay type: functional
[23] = Negative ionotropic activity against potassium-induced contraction in guinea pig left atrium assessed as […] at 10^-4 M relative to control; assay type: functional; conditions: Cavia porcellus, Cardiac atrium; method in brief: as §3
[24] = Negative chronotropic activity against potassium-induced contraction in guinea pig right atrium assessed as decrease atrial rate at 10^-4 M relative to control; assay type: functional; conditions: Cavia porcellus, Cardiac atrium; method in brief: as §2
[25] = tested on: Aorta; experiment: Vasorelaxant activity in potassium depolarized guinea pig aortic strip assessed as inhibition of calcium-induced contraction at 10^-6 M; assay type: functional; conditions: Cavia porcellus; method in brief: as §4

Cystic fibrosis transmembrane conductance regulator (Homo sapiens), P13569 [F508del], sequence (P13569 as listed by the source): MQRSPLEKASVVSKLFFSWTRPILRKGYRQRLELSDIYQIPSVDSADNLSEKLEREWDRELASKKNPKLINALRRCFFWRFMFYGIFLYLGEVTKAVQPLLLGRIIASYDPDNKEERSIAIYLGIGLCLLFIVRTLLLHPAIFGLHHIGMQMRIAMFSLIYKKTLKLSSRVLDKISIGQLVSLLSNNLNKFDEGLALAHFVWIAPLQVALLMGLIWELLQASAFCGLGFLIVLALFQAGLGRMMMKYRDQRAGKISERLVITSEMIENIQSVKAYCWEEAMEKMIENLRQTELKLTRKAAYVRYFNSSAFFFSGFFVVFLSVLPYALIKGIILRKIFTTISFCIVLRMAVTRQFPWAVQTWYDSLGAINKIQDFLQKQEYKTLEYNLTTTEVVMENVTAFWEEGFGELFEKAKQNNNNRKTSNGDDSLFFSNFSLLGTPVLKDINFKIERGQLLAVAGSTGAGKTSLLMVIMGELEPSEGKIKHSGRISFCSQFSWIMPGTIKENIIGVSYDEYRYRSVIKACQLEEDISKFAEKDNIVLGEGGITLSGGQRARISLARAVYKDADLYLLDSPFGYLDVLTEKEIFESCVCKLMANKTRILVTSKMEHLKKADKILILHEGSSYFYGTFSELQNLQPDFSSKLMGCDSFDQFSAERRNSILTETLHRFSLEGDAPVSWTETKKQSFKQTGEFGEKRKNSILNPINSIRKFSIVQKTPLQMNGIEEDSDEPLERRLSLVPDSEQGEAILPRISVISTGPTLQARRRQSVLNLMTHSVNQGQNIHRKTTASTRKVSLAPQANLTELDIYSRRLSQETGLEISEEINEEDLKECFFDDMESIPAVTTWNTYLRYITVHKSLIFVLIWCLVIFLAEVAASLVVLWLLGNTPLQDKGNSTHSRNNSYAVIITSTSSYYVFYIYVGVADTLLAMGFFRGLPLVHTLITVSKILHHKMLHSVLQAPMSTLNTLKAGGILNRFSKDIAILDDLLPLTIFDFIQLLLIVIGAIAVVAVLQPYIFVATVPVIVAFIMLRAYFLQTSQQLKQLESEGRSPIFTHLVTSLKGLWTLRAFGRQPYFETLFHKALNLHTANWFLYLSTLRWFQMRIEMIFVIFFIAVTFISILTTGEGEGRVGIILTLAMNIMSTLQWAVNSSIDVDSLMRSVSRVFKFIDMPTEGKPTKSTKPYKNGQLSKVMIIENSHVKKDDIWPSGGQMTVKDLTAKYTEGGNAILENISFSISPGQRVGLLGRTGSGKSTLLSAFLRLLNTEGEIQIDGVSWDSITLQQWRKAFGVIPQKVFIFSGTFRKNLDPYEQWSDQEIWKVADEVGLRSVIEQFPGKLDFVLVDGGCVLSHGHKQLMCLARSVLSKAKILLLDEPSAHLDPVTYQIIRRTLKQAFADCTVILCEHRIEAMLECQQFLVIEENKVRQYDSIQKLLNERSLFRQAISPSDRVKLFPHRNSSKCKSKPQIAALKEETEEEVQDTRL

Compound: COC(=O)C1=C(C)NC(C)=C(C(=O)OC)C1c1c(-c2cc(OC)ccc2OC)nc2sc(Cl)cn12
- Activity [1]: inactive
- inhibition [2]: 91%
- Activity [3]: inactive
- IC50 [4]: 1140 nM

Compound: COC(=O)C1=C(C)NC(C)=C(C(=O)OC)C1c1c(-c2cccc(OC(F)(F)F)c2)nc2sccn12
- Activity [1]: inactive
- Emax [5]: 64 ms-1
- inhibition [6]: 76%
- Kd [7]: 1400 nM
- IC50 [4]: 18 nM
- IC50 [8]: 58 nM

Compound: CCOC(=O)C1=C(C)NC(C)=C(C(=O)OCC)C1c1c(-c2ccccc2)nc2sc(C)cn12
- Activity [1]: inactive
- inhibition at 10 µM [9]: 84%
- inhibition [10]: 83%
- EC50 [11]: 7150 nM
- inhibition at 10 µM [12]: 44%
- Emax [5]: 60 ms-1
- Kd [7]: 14800 nM
- IC50 [4]: 250 nM
- inhibition at 10 µM [13]: 5%

Compound: COC(=O)C1=C(C)NC(C)=C(C(=O)OC)C1c1c(Cl)nc2sc(Cl)cn12
- Activity [1]: inactive
- inhibition at 100 µM [14]: 87%
- Ratio EC50 [15]: 2.6
- inhibition [10]: 60%
- Emax [5]: 60 ms-1
- Kd [7]: 6800 nM
- IC50 [4]: 680 nM
- IC50 [8]: 3660 nM

Compound: COC(=O)C1=C(C)NC(C)=C(C(=O)OC)C1c1c(-c2ccc(OC)c(OC)c2)nc2sccn12
- Activity [1]: inactive
- inhibition [10]: 90%
- Activity [3]: inactive
- IC50 [4]: 450 nM

Compound: COC(=O)C1=C(C)NC(C)=C(C(=O)OC)C1c1c(-c2ccccc2OC(F)(F)F)nc2sccn12
- Activity [1]: inactive
- inhibition at 10 µM [16]: 47%
- Activity [3]: inactive

Compound: CCc1cn2c(C3C(C(=O)OC)=C(C)NC(C)=C3C(=O)OC)c(-c3cc(OC)ccc3OC)nc2s1
- Activity [1]: inactive
- inhibition [17]: 92%
- Activity [3]: inactive
- IC50 [4]: 2160 nM

Compound: C=CCOC(=O)C1=C(C)NC(C)=C(C(=O)OCC=C)C1/C=C/c1ccccc1OC
- inhibition at 1 µM [18]: 83%
- inhibition at 10 µM [9]: 6%
- inhibition at 10 µM [16]: 29%
- inhibition [17]: 68%
- Emax [5]: 59 ms-1
- EC50 [19]: 34 nM
- Kd [7]: 400 nM
- IC50 [4]: 940 nM
- inhibition at 10 µM [13]: 1%

Compound: COC(=O)C1=C(C)NC(C)=C(C(=O)OC)C1c1c(-c2cc(OC)c(OC)cc2[N+](=O)[O-])nc2sccn12
- Activity [1]: inactive
- inhibition [2]: 86%
- Ratio EC50 [20]: 9
- Activity [3]: inactive
- IC50 [4]: 11400 nM

Compound: CCOC(=O)C1=C(C)NC(C)=C(C(=O)OCC)C1c1c(-c2ccc(Cl)c(Cl)c2Cl)nc2sccn12
- inhibition at 1 µM [18]: 90%
- Activity [1]: inactive
- inhibition at 100 µM [21]: 17%
- inhibition at 10 µM [9]: 92%
- inhibition at 10 µM [16]: 40%
- inhibition [10]: 77%
- EC50 [11]: 610 nM
- Emax [5]: 46 ms-1
- EC50 [19]: 430 nM
- Kd [7]: 3200 nM
- IC50 [4]: 38 nM

Compound: COC(=O)C1=C(C)NC(C)=C(C(=O)OC)C1c1c(C)nc2sc(C)cn12
- Activity [1]: inactive
- inhibition at 10 µM [16]: 27%
- inhibition [17]: 70%
- Activity [3]: inactive
- IC50 [4]: 8830 nM

Compound: COC(=O)C1=C(C)NC(C)=C(C(=O)OC)C1c1c(Cl)nc2scc(C)n12
- Activity [1]: inactive
- Ratio EC50 [15]: 2.6
- Emax [5]: 60 ms-1
- Kd [7]: 21400 nM
- IC50 [4]: 510 nM

Compound: COC(=O)C1=C(C)NC(C)=C(C(=O)OC)C1c1c(-c2cc(OC)c([N+](=O)[O-])cc2OC)nc2sc(Cl)cn12
- Activity [1]: inactive
- inhibition [22]: 92%
- inhibition at 100 µM [14]: 35%
- Activity [3]: inactive
- IC50 [4]: 74 nM

Compound: C=CCOC(=O)C1=C(C)NC(C)=C(C(=O)OCC=C)C1c1c(-c2ccc(OC(F)(F)F)cc2)nc2sccn12
- Activity [1]: inactive
- inhibition at 10 µM [16]: 38%
- inhibition at 100 µM [23]: 88%
- EC50 [11]: 1970 nM
- Emax [5]: 60 ms-1
- EC50 [19]: 730 nM
- inhibition [6]: 90%
- Kd [7]: 4800 nM
- IC50 [4]: 5.3 nM
- inhibition at 100 µM [24]: 77%
- inhibition at 1 µM [25]: 31%

Compound: COC(=O)C1=C(C)NC(C)=C(C(=O)OC)C1c1c(-c2ccccc2)nc2n1CCS2
- Activity [1]: inactive
- inhibition at 100 µM [21]: 46%
- inhibition at 100 µM [23]: 78%
- inhibition [10]: 80%
- EC50 [11]: 8630 nM
- EC50 [19]: 390 nM
- Ratio EC50 [20]: 22
- Activity [3]: inactive
- IC50 [4]: 260 nM
- inhibition at 100 µM [24]: 90%

Compound: COC(=O)C1=C(C)NC(C)=C(C(=O)OC)C1c1c(-c2c(OC)ccc(OC)c2[N+](=O)[O-])nc2sccn12
- Activity [1]: inactive
- Activity [3]: inactive

Compound: COC(=O)C1=C(C)NC(C)=C(C(=O)OC)C1c1c(Cl)nc2sc(C)cn12
- Activity [1]: inactive
- Activity [3]: inactive

Compound: COC(=O)C1=C(C)NC(C)=C(C(=O)OC)C1c1c(-c2ccccc2OC)nc2sccn12
- Activity [1]: inactive
- Activity [3]: inactive
- IC50 [4]: 860 nM

Compound: COC(=O)C1=C(C)NC(C)=C(C(=O)OC)C1c1c(C)nc2sc(Cl)cn12
- Activity [1]: inactive
- Ratio EC50 [15]: 2.6
- Emax [5]: 60 ms-1
- Kd [7]: 42900 nM
- IC50 [4]: 550 nM

Compound: COC(=O)C1=C(C)NC(C)=C(C(=O)OC)C1c1c(-c2cc(OC)c(OC)c(OC)c2)nc2sc(Cl)cn12
- Activity [1]: inactive
- Activity [3]: inactive

Compound: COC(=O)C1=C(C)NC(C)=C(C(=O)OC)C1c1c(-c2cc(OC)ccc2OC)nc2sc(C)cn12
- Activity [1]: inactive
- inhibition [17]: 74%
- Activity [3]: inactive
- IC50 [4]: 4890 nM

Compound: COC(=O)C1=C(C)NC(C)=C(C(=O)OC)C1c1c(-c2cccc(OC)c2)nc2sccn12
- Activity [1]: inactive
- Emax [5]: 60 ms-1
- Kd [7]: 34200 nM

Compound: COC(=O)C1=C(C)NC(C)=C(C(=O)OC)C1c1c(Cl)nc2sc(C)c(C)n12
- Activity [1]: inactive
- inhibition [10]: 78%
- Emax [5]: 60 ms-1
- Kd [7]: 10900 nM
- IC50 [4]: 320 nM

— ChEMBL document CHEMBL1811821, “Cystic fibrosis: a new target for 4-Imidazo[2,1-b]thiazole-1,4-dihydropyridines” (J Med Chem, 2011)
